Measured values: the EternaBench riboswitch data

System: MS2 coat protein
Assay: apparent Kd, MS2 coat protein; higher = weaker binding; RNA-MaP array; FMN 200 µM where present
Procedure, shortened: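 The apparent Kd is the median of filtered binding-curve fits, one per cluster, to green signal normalised to red-channel RNA signal and control-cluster median Fmax. The clusters were on Illumina sequencing chips, and stalled E. coli RNA polymerase had transcribed the designs on them. Titration used SNAP-549-labelled MS2 coat protein from 0.7 or 1.5 nM, doubling to 3 µM, without and then with constant ligand, in 100 mM Tris-HCl pH 7.5, 80 mM KCl, 4 mM MgCl2, BSA, DTT, yeast tRNA and Tween-20.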

[1] = designed as: OFF switch for flavin mononucleotide, no ligand
[2] = ligand present: flavin mononucleotide, designed as: OFF switch for flavin mononucleotide
[3] = designed as: ON switch for flavin mononucleotide, no ligand
[4] = ligand present: flavin mononucleotide, designed as: ON switch for flavin mononucleotide

Sequence: GUGUACAGAGGAUAUACAUAAGCAUGGAAACAUGCAACCUCACAUGAGGAUCACCCAUGUAGAAGGCUGUACAC
- apparent Kd [1]: 161 nM
- apparent Kd [2]: 65.3 nM

Sequence: UAAUAUUUAUGAUAUUAUUACAGUAGAAGGCUAUACAUGUGGAUACAUGAGGAUCACCCAUGUAUAGAGGAUAUAUACAUAUAU
- apparent Kd [1]: 964 nM
- apparent Kd [2]: 351 nM

Sequence: UUGGACGUCGUAGGAUAUAUAGGAUAUUCCUACAUGAGGAUCACCCAUGUUGACAUGGAAGAAGGACAGAAGGACGAUGUCCAU
- apparent Kd [3]: 27.1 nM
- apparent Kd [4]: 9.75 nM

Sequence: UUUUAGAGAGGAUAUACAUUUUUUUAUUUAUUUAUAAUAUUACAUGAGGAUCACCCAUGUAGAAGGCUCAUUUU
- apparent Kd [1]: 28.8 nM
- apparent Kd [2]: 22 nM

Sequence: UGGUACUAGGGAGGAUAUGGGAAGAUACAUGAGGAUCACCCAUGUUUAAGAAUGCCGAGAGGCCACUAGAAGGCCCUAGUACCU
- apparent Kd [3]: 244 nM
- apparent Kd [4]: 12.4 nM

Sequence: GGGAGACAUGAGGAUCACCCAUGUGAAAACGUGUGAGGAUAUGAAUGGAAACCAUACUGUUCAGAAGGCACUUGUC
- apparent Kd [3]: 89.7 nM
- apparent Kd [4]: 36.6 nM

Sequence: UUGCGGGAUUGAGGAUAUUGAGUACAUAUGUUUAACAUGAGGAUCACCCAUGUGGGUUGCGGUAUCGAGAAGGUAACUUACUAC
- apparent Kd [3]: 95.8 nM
- apparent Kd [4]: 104 nM

Sequence: CGCACACAUGAGGAUCACCCAUGUGAGGAUAUCAUGCUUCGUAGUAAACUACGAAGUGUGAGAAGGCACAUGUC
- apparent Kd [1]: 31.2 nM
- apparent Kd [2]: 102 nM

Sequence: UAUAUAUAGUAAGGAUAUGUAUUUAUUUCAUAAACAGAAGGUACUGACAUGAGGAUCACCCAUGUUUUAGUGUGGGCAUGUAGA
- apparent Kd [1]: 81.8 nM
- apparent Kd [2]: 121 nM

Sequence: CUGUUUUUCGCAGGAUAUGCUCCUCCUUUAUUAGCAGAAGGGCGUUAAACAUGAGGAUCACCCAUGUAUGGUAAUGACAUUUUC
- apparent Kd [1]: 33.6 nM
- apparent Kd [2]: 209 nM

Sequence: CGUGCGUAUGUGAGGAUAUGCUGGUCCUUGGAUCAGCAGAAGGCACAUGAGGAUCACCCAUGUGGUGUCGUACU
- apparent Kd [1]: 297 nM
- apparent Kd [2]: 19.2 nM

Sequence: UUUAAACAUGAGGAUCACCCAUGUCGUUCAAAUCAAGGAUAUCAAGCGUGUGAGCACACUUGAGAAGGUGAAGCUC
- apparent Kd [3]: 31 nM
- apparent Kd [4]: 60.8 nM

Sequence: CCGUCAAUCGAGAAGGGCCUAUGUGCUACACCGGCAGGAUAUCGACAUGAGGAUCACCCAUGUUGGCGAUCCUUUUUGGCGGAC
- apparent Kd [1]: 135 nM
- apparent Kd [2]: 36.5 nM

Sequence: UGUCGGAGCAGAGGAUAUUACAUGAGGAUCACCCAUGUAUGAACCAAUAGCUGGGAACAGCAAUGUAAGAAGGCUGCUCCGACA
- apparent Kd [1]: 18.6 nM
- apparent Kd [2]: 201 nM

Sequence: ACAGCGUGAGGAUAUACAUGAGGAUCACCCAUGUGUGGCAGGUUAUCCUGUCAUAAGUGUAGAAGGCACGCUGU
- apparent Kd [1]: 44.4 nM
- apparent Kd [2]: 93.9 nM

Sequence: GCAUACAUUCGAGGAUAUCGGUGAACAAAUUAACGAGAAGGCGAUAUAAUUUUUAAACUUAUUGACAUGAGGAUCACCCAUGUA
- apparent Kd [3]: 23.2 nM
- apparent Kd [4]: 20.8 nM

Sequence: GUCAUGUGAGGAUAUGUAUUGCGCAUGCCGAAAACAUGGCGGCAGAAGGCACAUGAGGAUCACCCAUGUGGGUU
- apparent Kd [1]: 62.7 nM
- apparent Kd [2]: 34.4 nM

Sequence: GGAAAACAUGAGGAUCACCCAUGUGAGGAUAUCGAUGUCCAGAGGGAGGUGCGGGACUCGAGAAGGCACUUGGA
- apparent Kd [1]: 34.2 nM
- apparent Kd [2]: 82.8 nM

Sequence: CAAUUUAUGUCAGGAUAUACAAUACAAUGAUUAGUAGAAGGGAUUAAUACAUGAGGAUCACCCAUGUCAUGUGUCAUAAUAACC
- apparent Kd [1]: 26.1 nM
- apparent Kd [2]: 20.1 nM

Sequence: UAUAAAUUAAAAGGAUAUUCAUACCGGAAACGGACAUGAGGAUCACCCAUGUGGCGAAAGCCUUGGGAGAAGGUAUUAAAUAAU
- apparent Kd [3]: 268 nM
- apparent Kd [4]: 263 nM

Sequence: CAAUUGGCACAGAAGGGUGACAUGAGGAUCACCCAUGUAGCGUGGCAUUCAGGAGGAGCCACGCCACAGGAUAUGUGCCGGCAC
- apparent Kd [3]: 138 nM
- apparent Kd [4]: 116 nM

Sequence: CCGUUACAUGAGGAUCACCCAUGUGAGGAUAUCGGUGUGACUGGCAGCGUGCGGGACUCGAGAAGGCACUGGGC
- apparent Kd [1]: 71.2 nM
- apparent Kd [2]: 87.9 nM

Sequence: CCUGCACAUGAGGAUCACCCAUGUUAGGAUAUAUUUGACCGUGGAAUUACCAUUGGAAGUAGAAGGAACAUGUA
- apparent Kd [1]: 16.1 nM
- apparent Kd [2]: 18 nM

Sequence: UAGAAACAUGAGGAUCACCCAUGUGGGUUAAACACAGGAUAUCACGCCAAAAGAAAAGCGUGAGAAGGGUGACCGA
- apparent Kd [3]: 86.4 nM
- apparent Kd [4]: 717 nM

Sequence: UGUCUGAGCAGAGGAUAUUACAUGAGGAUCACCCAUGUAUGAACCAAUAGCUGGAAACAGCAAUGUAAGAAGGCUGCUCCGACA
- apparent Kd [1]: 12.6 nM
- apparent Kd [2]: 199 nM

Sequence: UGGUACAUCGGAGGAUAUCAUGUGAAAACAUGAGGAUCACCCAUGUCGAUGGAGACAUCGGAGAUUGAGAAGGCCGAUGUACCU
- apparent Kd [3]: 1470 nM
- apparent Kd [4]: 49.9 nM

Sequence: UGUCGGAGCAGAGGAUAUUACAUGAGGAUCACCCAUGUAAUAAGAUCAAGCUGGAAACAGCAAUGUAAGAAGGCUGCUCCGACA
- apparent Kd [1]: 16.9 nM
- apparent Kd [2]: 43.3 nM

Sequence: AAUAAACUCACAGGAUAUAGCAUAGGUCGCCUGAACUUACAGGCGACUAUGCUAGAAGGGUGACCACAUGAGGAUCACCCAUGU
- apparent Kd [3]: 847 nM
- apparent Kd [4]: 168 nM

Sequence: AGCUACGUUUCGUAGCAGUGUCAUCGAGAAGGCCUCAUUACAUGAGGAUCACCCAUGUAAGCAUGGGAGGAUAUCGAUGAUACA
- apparent Kd [3]: 36.5 nM
- apparent Kd [4]: 15.6 nM

Sequence: AAUAACAGAGGAUAUACUAUUUUAUGUGUUUGUUGUUUUAAACAUGAGGAUCACCCAUGUAGAAGGCUGAUUGA
- apparent Kd [1]: 38.2 nM
- apparent Kd [2]: 45.4 nM

Sequence: UUAUAUAGUGUGAGGAUAUGCUGGUCCUUGGAUCAGCAGAAGGCACAUGAGGAUCACCCAUGUAAUAUAUUAUU
- apparent Kd [1]: 67.1 nM
- apparent Kd [2]: 156 nM

Sequence: UGGUACAUGGGAGGAUAUCAUGUUCUUACAUGAGGAUCACCCAUGUCGAUGGAGACAUCGGAGAUUGAGAAGGCCCAUGUACCU
- apparent Kd [3]: 1070 nM
- apparent Kd [4]: 54.2 nM

Sequence: UUACUAUCACAGAAGGCUGGAUAGUAUAUAGACGGAGGAUAUGUGACAUGAGGAUCACCCAUGUUUCACCGACAUGAGGAUCAA
- apparent Kd [1]: 22.5 nM
- apparent Kd [2]: 54.1 nM

Sequence: GGUGCGUUUGUGAGGAUAUGCUGGUCCUUGGUUCAGCAGAAGGCACAUGAGGAUCACCCAUGUGGUGUCGUACC
- apparent Kd [1]: 240 nM
- apparent Kd [2]: 28 nM

Sequence: CUUAUGUGAGGAUAUCAGUAGUAAAAAAAUAAAAUUACUACUGAGAAGGCACAUGAGGAUCACCCAUGUUCCUC
- apparent Kd [1]: 115 nM
- apparent Kd [2]: 429 nM

Sequence: UCAUACAUUCGAGGAUAUCGGUGAUAACUCAAACGAGAAGGCGAUUUAAAACAUAAUGCUGUAGACAUGAGGAUCACCCAUGUA
- apparent Kd [3]: 476 nM
- apparent Kd [4]: 182 nM

Sequence: GGAAGAGUAGGAUAUACAUGAGGAUCACCCAUGUCCUGGAGAAGCAAUUCGAUAUCCUGUAGAAGGACUAAUCU
- apparent Kd [1]: 40 nM
- apparent Kd [2]: 36.1 nM

Sequence: ACAUGAUAUGUAGGAUAUCACAACAUGAGUUUUAAUAUUGUUAUUUAGGAUUGAGAAGGACAUUUACAUGAGGAUCACCCAUGU
- apparent Kd [1]: 17.5 nM
- apparent Kd [2]: 14.6 nM

Sequence: CUUGAAUAAGUGAGGAUAUACUGUUAGUAAUGAUUGUAGAAGGUACAUGAGGAUCACCCAUGUUUAUUCAUAAU
- apparent Kd [1]: 18.2 nM
- apparent Kd [2]: 18.3 nM

Sequence: UUUUUUUUUAGAGGAUAUAUUGUGUGUUAUAUAAUAGAAGGCUAAACAUGACAUGACACAUGAGGAUCACCCAUGUAUGUCCAU
- apparent Kd [3]: 22.7 nM
- apparent Kd [4]: 18.2 nM

Sequence: GGGUACAUCGGAGGAUAUCAUGGAAAUACAUGAGGAUCACCCAUGUCGAUGGAGACAUCGGAGAUUGAGAAGGCCGAUGUACCG
- apparent Kd [3]: 27.3 nM
- apparent Kd [4]: 6.38 nM

Sequence: GCGCACUAAGUGAGGAUAUCGAUUUCUUUAAGGAUCGAGAAGGCACAUGAGGAUCACCCAUGUUUGACGUGCGC
- apparent Kd [1]: 16.9 nM
- apparent Kd [2]: 14.5 nM

Sequence: UCAUGAAGGACAGGAUAUGGACAUGAGGAUCACCCAUGUACAUGGGAUUAUAUACUGAAUUUAUACUAGAAGGGUUACAUAAAU
- apparent Kd [1]: 44.7 nM
- apparent Kd [2]: 30.2 nM

Sequence: ACAAAUGGAGGAUAUACAUGAGGAUCACCCAUGUUUAUCCUACAUAUGUGAUAAUCAUGUAGAAGGCCAUAUGA
- apparent Kd [1]: 16.5 nM
- apparent Kd [2]: 12.5 nM

Sequence: UCAUUUCUGUUAGGAUAUUAAAACAUGACGAUACAUGAGGAUCACCCAUGUUAAGAAGGAACAAAUACAUAUAAUGCAAUGUUC
- apparent Kd [1]: 12.5 nM
- apparent Kd [2]: 10.7 nM

Sequence: GGGCUGUCAGGAUAUGGGCCCGGGUUUGAAAGGGCCCGGGCCCAGAAGGGACAUGAGGAUCACCCAUGUGGCCC
- apparent Kd [1]: 36.3 nM
- apparent Kd [2]: 36.4 nM

Sequence: CACGGGUUAGGAUAUGCAUGGUGAAAAGACGCGAUCCUUAGACAUGAGGAUCACCCAUGUAGAAGGAACGCAAU
- apparent Kd [1]: 18.6 nM
- apparent Kd [2]: 15.9 nM

Sequence: GUCAGCUCGUGAGGAUAUACAUGUGCUGGAGACAGCACUAUUAUGUUCACAUGAGGAUCACCCAUGUAGAAGGCACGAGCUGAU
- apparent Kd [1]: 16.8 nM
- apparent Kd [2]: 20.9 nM

Sequence: UAUAUAUAGUAAGGAUAUGUAUAUAUUAUAUAAACAGAAGGUACUGACAUGAGGAUCACCCAUGUUUUAGUGUGGGCAUGUAGA
- apparent Kd [1]: 67.8 nM
- apparent Kd [2]: 98.9 nM

Sequence: GAGACACAUGAGGAUCACCCAUGUGAGGAUAUCCGAAGGACCAAAUUAAGAAUUAAAGGGAGAAGGCACAUAAA
- apparent Kd [1]: 27 nM
- apparent Kd [2]: 25.9 nM

Sequence: GUAGCUAUCGGAGGAUAUUCAUAGCCGAAAGGCACAUGAGGAUCACCCAUGUGCGGAAACGCUUGGGAGAAGGCCGAUAGCUAC
- apparent Kd [3]: 25 nM
- apparent Kd [4]: 15.1 nM

Sequence: CUGUUAUUGAUCCAUUUUUUCAACAUGAGGAUCACCCAUGUGCAGGAUAUCGUGAUUAUUAUCAACGAGAAGGGCAGAUUCACG
- apparent Kd [1]: 74 nM
- apparent Kd [2]: 178 nM

Sequence: CCGGAGACGGGUAGCCUGACAUGAGGAUCACCCAUGUGAUCCAAGGAUAUGGAUCCUAAUUGGAUCCAGAAGGUGGUUGGCUAC
- apparent Kd [3]: 376 nM
- apparent Kd [4]: 371 nM

Sequence: CGCACUUAUAGAGGAUAUGUUAAACAUGAGGAUCACCCAUGUGAUUUAGUAUCAAUAUUAGUGAAACAGAAGGCUAUUAGUGCG
- apparent Kd [1]: 13.3 nM
- apparent Kd [2]: 12.9 nM

Sequence: CACCGUUACCUAGGAUAUAGUACAUGAGGAUCACCCAUGUAAUAAAUGAGAAUUUCGGAUGUAUGCUAGAAGGAGGAAAUCGGC
- apparent Kd [1]: 39 nM
- apparent Kd [2]: 40.2 nM
